From ChEMBL document CHEMBL1154616, “Synthesis and antitumor activity studies of some new fused 1,2,4-triazole derivatives carrying 2,4-dichloro-5-fluorophenyl moiety” (Eur J Med Chem, 2009)

Tests used:
Type in all cases: functional
T47D = test: Anticancer activity against human T47D cells after 48 hrs by sulforhodamine B assay
Outline: (§1)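 Cells from the 60-line full panel are preincubated on microtiter plates, then treated across a five-log dose range for 48 h. Growth is read with the protein-binding dye sulforhodamine B. GI50 is the concentration giving 50% growth inhibition relative to untreated control cells.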

MCF7 [1] = test: Anticancer activity against human MCF7 cells after 48 hrs by sulforhodamine B assay; settings: MCF7, 48 h
Outline: (§2)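 Full 60-cell-line panel, compounds tested over a five-log dose range. Cells are preincubated on microtiter plates, the agent is added, and cultures run 48 h. The end point is sulphorhodamine B protein staining. GI50 is taken as the concentration giving 50% growth inhibition relative to untreated control cells.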

OVCAR-4 = test: Anticancer activity against human OVCAR4 cells after 48 hrs by sulforhodamine B assay; settings: OVCAR-4, 48 h; outline: as §2
CCRF-CEM = test: Anticancer activity against human CCRF-CEM cells after 48 hrs by sulforhodamine B assay; outline: as §2
U-251 = test: Anticancer activity against human U251 cells after 48 hrs by sulforhodamine B assay; settings: U-251, 48 h; outline: as §1
SK-OV-3 = test: Anticancer activity against human SKOV3 cells after 48 hrs by sulforhodamine B assay; settings: SK-OV-3, 48 h; outline: as §2
K562 = test: Anticancer activity against human K562 cells after 48 hrs by sulforhodamine B assay; settings: K562, 48 h; outline: as §2
NCI-H460 [2] = test: Anticancer activity against human NCI-H460 cells assessed as cell growth at 100 uM after 48 hrs by sulforhodamine B assay relative to control; settings: NCI-H460, 48 h, read-out: Activity
Outline: (§3)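 Three-cell-line prescreen (NCI-H460 lung, MCF7 breast, SF 268 CNS), each preincubated on microtiter plates. The agent is added at a single concentration and cultures are incubated 48 h. Growth is read by sulphorhodamine B protein staining and reported as percent growth of treated versus untreated control cells; negative values indicate cell kill.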

OVCAR-8 = test: Anticancer activity against human OVCAR8 cells after 48 hrs by sulforhodamine B assay; settings: OVCAR-8, 48 h; outline: as §2
SW-620 = test: Anticancer activity against human SW620 cells after 48 hrs by sulforhodamine B assay; settings: SW-620, 48 h; outline: as §1
UO-31 = test: Anticancer activity against human UO31 cells after 48 hrs by sulforhodamine B assay; settings: UO-31, 48 h; outline: as §1
ACHN = test: Anticancer activity against human ACHN cells after 48 hrs by sulforhodamine B assay; outline: as §2
UACC-62 = test: Anticancer activity against human UACC62 cells after 48 hrs by sulforhodamine B assay; settings: UACC-62, 48 h; outline: as §1
RXF 393 = test: Anticancer activity against human RXF393 cells after 48 hrs by sulforhodamine B assay; settings: RXF 393, 48 h; outline: as §2
MOLT-4 = test: Anticancer activity against human MOLT4 cells after 48 hrs by sulforhodamine B assay; settings: MOLT-4, 48 h; outline: as §2
TK-10 = test: Anticancer activity against human TK10 cells after 48 hrs by sulforhodamine B assay; settings: TK-10, 48 h; outline: as §1
NCI-H23 = test: Anticancer activity against human NCI-H23 cells after 48 hrs by sulforhodamine B assay; settings: NCI-H23, 48 h; outline: as §2
OVCAR-3 = test: Anticancer activity against human OVCAR-3 cells after 48 hrs by sulforhodamine B assay; settings: OVCAR-3, 48 h; outline: as §2
HCC 2998 = test: Anticancer activity against human HCC2998 cells after 48 hrs by sulforhodamine B assay; settings: HCC 2998, 48 h; outline: as §2
UACC-257 = test: Anticancer activity against human UACC257 cells after 48 hrs by sulforhodamine B assay; settings: UACC-257, 48 h; outline: as §1
EKVX = test: Anticancer activity against human EKVX cells after 48 hrs by sulforhodamine B assay; outline: as §2
SF-268 [3] = test: Anticancer activity against human SF268 cells after 48 hrs by sulforhodamine B assay; settings: SF-268, 48 h; outline: as §2
[4] = Anticancer activity against human Hs 578T cells after 48 hrs by sulforhodamine B assay; outline: as §2
COLO 205 = test: Anticancer activity against human COLO205 cells after 48 hrs by sulforhodamine B assay; settings: COLO 205, 48 h; outline: as §2
OVCAR-5 = test: Anticancer activity against human OVCAR5 cells after 48 hrs by sulforhodamine B assay; settings: OVCAR-5, 48 h; outline: as §2
MCF7 [5] = test: Anticancer activity against human MCF7 cells assessed as cell growth at 100 uM after 48 hrs by sulforhodamine B assay relative to control; settings: MCF7, 48 h, read-out: Activity; outline: as §3
NCI-H522 = test: Anticancer activity against human NCI-H522 cells after 48 hrs by sulforhodamine B assay; settings: NCI-H522, 48 h; outline: as §2
A549 = test: Anticancer activity against human A549 cells after 48 hrs by sulforhodamine B assay; settings: A549, 48 h; outline: as §2
LOX IMVI = test: Anticancer activity against human LOXIMVI cells after 48 hrs by sulforhodamine B assay; outline: as §2
SF-539 = test: Anticancer activity against human SF539 cells after 48 hrs by sulforhodamine B assay; settings: SF-539, 48 h; outline: as §2
SK-MEL-28 = test: Anticancer activity against human SK-MEL-28 cells after 48 hrs by sulforhodamine B assay; settings: SK-MEL-28, 48 h; outline: as §2
PC-3 = test: Anticancer activity against human PC3 cells after 48 hrs by sulforhodamine B assay; settings: PC-3, 48 h; outline: as §2
SNB-19 = test: Anticancer activity against human SNB19 cells after 48 hrs by sulforhodamine B assay; settings: SNB-19, 48 h; outline: as §2
NCI-H226 = test: Anticancer activity against human NCI-H226 cells after 48 hrs by sulforhodamine B assay; settings: NCI-H226, 48 h; outline: as §2
SF-268 [6] = test: Anticancer activity against human SF268 cells assessed as cell growth at 100 uM after 48 hrs by sulforhodamine B assay relative to control; settings: SF-268, 48 h, read-out: Activity; outline: as §3
Malme-3M = test: Anticancer activity against human MALME-3M cells after 48 hrs by sulforhodamine B assay; outline: as §2
NCI-H322M = test: Anticancer activity against human NCI-H322M cells after 48 hrs by sulforhodamine B assay; outline: as §2
HOP-92 = test: Anticancer activity against human HOP92 cells after 48 hrs by sulforhodamine B assay; settings: HOP-92, 48 h; outline: as §2
MDA-MB-435 = test: Anticancer activity against human MDA-MB-435 cells after 48 hrs by sulforhodamine B assay; settings: MDA-MB-435, 48 h; outline: as §2
MDA-MB-231 = test: Anticancer activity against human MDA-MB-231 cells after 48 hrs by sulforhodamine B assay; settings: MDA-MB-231, 48 h; outline: as §2
DU-145 = test: Anticancer activity against human DU145 cells after 48 hrs by sulforhodamine B assay; settings: DU-145, 48 h; outline: as §2
SN12C = test: Anticancer activity against human SN12C cells after 48 hrs by sulforhodamine B assay; outline: as §2
NCI/ADR-RES = test: Anticancer activity against human NCI/ADR-RES cells after 48 hrs by sulforhodamine B assay; outline: as §2
[7] = Anticancer activity against human […] cells after 48 hrs by sulforhodamine B assay; outline: as §2
HT-29 = test: Anticancer activity against human HT-29 cells after 48 hrs by sulforhodamine B assay; settings: HT-29, 48 h; outline: as §2
HL-60(TB) = test: Anticancer activity against human HL-60(TB) cells after 48 hrs by sulforhodamine B assay; settings: HL-60, 48 h
Outline: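 Run within the full 60-cell-line panel across a five-log dose range. GI50 was taken as the concentration causing 50% growth inhibition relative to untreated control cells.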

SR = test: Anticancer activity against human SR cells after 48 hrs by sulforhodamine B assay; outline: as §1
IGROV-1 = test: Anticancer activity against human IGROV1 cells after 48 hrs by sulforhodamine B assay; settings: IGROV-1, 48 h; outline: as §2
CAKI-1 = test: Anticancer activity against human Caki1 cells after 48 hrs by sulforhodamine B assay; settings: CAKI-1, 48 h; outline: as §2
SF-295 = test: Anticancer activity against human SF295 cells after 48 hrs by sulforhodamine B assay; settings: SF-295, 48 h; outline: as §2
SNB-75 = test: Anticancer activity against human SNB75 cells after 48 hrs by sulforhodamine B assay; settings: SNB-75, 48 h; outline: as §1
KM12 = test: Anticancer activity against human KM12 cells after 48 hrs by sulforhodamine B assay; settings: KM12, 48 h; outline: as §2
NCI-H460 [8] = test: Anticancer activity against human NCI-H460 cells after 48 hrs by sulforhodamine B assay; settings: NCI-H460, 48 h; outline: as §2
HCT-15 = test: Anticancer activity against human HCT15 cells after 48 hrs by sulforhodamine B assay; settings: HCT-15, 48 h; outline: as §2

## Fc1cc(C2=Nn3c(nnc3-c3cc(F)c(Cl)cc3Cl)SC2)c(Cl)cc1Cl
T47D
  GI50: 4.93 µM
MCF7 [1]
  GI50: 16.8 µM
OVCAR-4
  GI50: 34.5 µM
CCRF-CEM
  GI50: 22 µM
U-251
  GI50: 20.4 µM
SK-OV-3
  GI50: 29.2 µM
K562
  GI50: 17.8 µM
NCI-H460 [2]
  growth at 100 µM: 6%
OVCAR-8
  GI50: 26 µM
SW-620
  GI50: 22.6 µM
UO-31
  GI50: 31.3 µM
ACHN
  GI50: 26.6 µM
UACC-62
  GI50: 13.3 µM
RXF 393
  GI50: 23.2 µM
MOLT-4
  GI50: 16.9 µM
TK-10
  GI50: 37.4 µM
NCI-H23
  GI50: 21.8 µM
OVCAR-3
  GI50: 11.5 µM
HCC 2998
  GI50: 31.6 µM
UACC-257
  GI50: 30.2 µM
EKVX
  GI50: 24.6 µM
SF-268 [3]
  GI50: 18.5 µM
[4]
  GI50: 21.9 µM
COLO 205
  GI50: 19 µM
OVCAR-5
  GI50: 56.8 µM
MCF7 [5]
  growth at 100 µM: 44%
NCI-H522
  GI50: 24.2 µM
A549
  GI50: 23.7 µM
LOX IMVI
  GI50: 21.6 µM
SF-539
  GI50: 18.9 µM
SK-MEL-28
  GI50: 21.5 µM
PC-3
  GI50: 16.9 µM
SNB-19
  GI50: 22.7 µM
NCI-H226
  GI50: 14.9 µM
SF-268 [6]
  growth at 100 µM: 26%
Malme-3M
  GI50: 28.4 µM
NCI-H322M
  GI50: 29.1 µM
HOP-92
  GI50: 11.3 µM
MDA-MB-435
  GI50: 27.8 µM
MDA-MB-231
  GI50: 13.4 µM
DU-145
  GI50: 36.6 µM
SN12C
  GI50: 18.4 µM
NCI/ADR-RES
  GI50: 27.4 µM
[7]
  GI50: 6 µM
HT-29
  GI50: 20.1 µM
HL-60(TB)
  GI50: 80.4 µM
SR
  GI50: 25.4 µM
IGROV-1
  GI50: 29.8 µM
CAKI-1
  GI50: 20.6 µM
SF-295
  GI50: 20.3 µM
SNB-75
  GI50: 26.2 µM
KM12
  GI50: 28.5 µM
NCI-H460 [8]
  GI50: 17.6 µM
HCT-15
  GI50: 20.2 µM
